Drawing on ChEMBL document CHEMBL4270634, “Benzothiazole carbamates and amides as antiproliferative species” (Eur J Med Chem, 2018), this text covers Activity for 3 molecules.

Data set [1] has as its system MCF7. Description: Decrease in ROS production in human MCF7 cells at 25 uM measured after 24 hrs by DCFH-DA probe based flow cytometric analysis. It counts as functional. Set-up: scale not given: the % may be the effect or the level left. The procedure, abridged:
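MCF-7 cells exposed 24 h at 25 µM. Intracellular ROS measured by flow cytometry with DCFH-DA and compared to untreated control cells.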
On the technique in general: In flow cytometry, cells or beads pass a laser one at a time.

The test system of data set [2] is NTERA-2-cl-D1. Description: Induction of apoptosis in human NT2/D1 cells at IC50 after 24 hrs by Annexin V-FITC/PI staining based flow cytometry. It counts as functional, cell-based.
For data set [3], the system named is NTERA-2-cl-D1. Description: Induction of cell detachment in human NT2/D1 cells assessed as floating cells at 1 uM after 48 hrs by trypan blue exclusion assay relative to total cell number. The data set is classed as functional.
In data set [4] the test system is NTERA-2-cl-D1. Description: Decrease in ROS production in human NT2/D1 cells at 1 uM measured after 48 hrs by DCFH-DA probe based flow cytometric analysis. It counts as functional, cell-based.
Data set [5] relates to NTERA-2-cl-D1. Description: Anti-invasive activity in human NT2/D1 cells at IC50 measured after 24 hrs by matrigel coated transwell assay relative to control. It counts as functional. The procedure, abridged:
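Cells pretreated 24 h in complete medium at IC₅₀ concentrations, then seeded in serum-free medium onto Matrigel-coated transwell inserts with FBS as chemoattractant. Invasion allowed for 48 h; invaded cells fixed, stained and counted microscopically in five fields. Result expressed as % of untreated invasion. Means ± SEM of two independent experiments.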

Data set [6] deals with Mus musculus. Description: Acute toxicity in athymic nude mouse at 100 to 400 mg/kg ip administered as single dose measured after 14 days. It counts as organism-based. To be noted: in vivo, 336 h. The procedure, abridged:
(§1)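 Single i.p. injection into nontumored female athymic nude mice as an NCI maximum-tolerated-dose acute toxicity assay.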

Data set [7] concerns MCF7. Description: Cell cycle arrest in human MCF7 cells assessed as accumulation at sub-G1 phase at 25 uM after 24 hrs by propidium iodide staining based flow cytometry (reference value: 0.65%). It counts as functional.
For data set [8], the system named is MCF7. Description: Cell cycle arrest in human MCF7 cells assessed as accumulation at G0/G1 phase at 25 uM after 24 hrs by propidium iodide staining based flow cytometry (reference value: 44.23%). The data set is classed as functional.
The subject of data set [9] is MCF7. Description: Cell cycle arrest in human MCF7 cells assessed as accumulation at S phase at 25 uM after 24 hrs by propidium iodide staining based flow cytometry (reference value: 28.27%). It counts as functional.
Data set [10] has as its system MCF7. Description: Cell cycle arrest in human MCF7 cells assessed as accumulation at G2/M phase at 25 uM after 24 hrs by propidium iodide staining based flow cytometry (reference value: 27.04%). The data set is classed as functional.
The test system of data set [11] is MCF7. Description: Cell cycle arrest in human MCF7 cells assessed as accumulation at sub-G1 phase at 25 uM after 48 hrs by propidium iodide staining based flow cytometry (reference value: 0.41%). The data set is classed as functional.
The test system of data set [12] is MCF7. Description: Cell cycle arrest in human MCF7 cells assessed as accumulation at G0/G1 phase at 25 uM after 48 hrs by propidium iodide staining based flow cytometry (reference value: 48.80%). It counts as functional.
Data set [13] concerns MCF7. Description: Cell cycle arrest in human MCF7 cells assessed as accumulation at S phase at 25 uM after 48 hrs by propidium iodide staining based flow cytometry (reference value: 23.07%). The data set is classed as functional.
Data set [14] has as its system MCF7. Description: Cell cycle arrest in human MCF7 cells assessed as accumulation at G2/M phase at 25 uM after 48 hrs by propidium iodide staining based flow cytometry (reference value: 28.03%). The data set is classed as functional.
The test system of data set [15] is MCF7. Description: Cell cycle arrest in human MCF7 cells at 25 uM by propidium iodide staining based flow cytometry. It counts as functional. As to conditions: TDE = time-dependent effect.
The subject of data set [16] is MCF7. Description: Effect on cyclin B1 levels in human MCF7 cells at 25 uM after 24 hrs by propidium iodide staining based flow cytometry (reference value: 26.6%). It counts as functional. In outline: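 MCF-7 cells treated 24 h at 25 µM or 30 µM; intracellular cyclin B1 level measured by flow cytometry.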
The subject of data set [17] is MCF7. Description: Induction of apoptosis in human MCF7 cells assessed as early apoptotic cells at 25 uM after 24 hrs by Annexin V-FITC/PI staining based flow cytometry (reference value: 1.30%). The data set is classed as functional. In outline:
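MCF-7 cells were treated for 24 h at a single concentration (25 µM or 30 µM, depending on compound). Apoptosis was assessed by bivariate Annexin V-FITC/PI flow cytometry, distinguishing early apoptotic from late apoptotic/necrotic cells, against untreated control.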

The test system of data set [18] is MCF7. Description: Induction of apoptosis in human MCF7 cells assessed as late apoptotic cells at 25 uM after 24 hrs by Annexin V-FITC/PI staining based flow cytometry (reference value: 2.78%). The data set is classed as functional.
In data set [19] the test system is MCF7. Description: Induction of apoptosis in human MCF7 cells assessed as necrotic cells at 25 uM after 24 hrs by Annexin V-FITC/PI staining based flow cytometry (reference value: 2.62%). The data set is classed as functional.
The subject of data set [20] is MCF7. Description: Induction of apoptosis in human MCF7 cells assessed as early apoptotic cells at 25 uM after 48 hrs by Annexin V-FITC/PI staining based flow cytometry (reference value: 0.98%). It counts as functional.
For data set [21], the system named is MCF7. Description: Induction of apoptosis in human MCF7 cells assessed as late apoptotic cells at 25 uM after 48 hrs by Annexin V-FITC/PI staining based flow cytometry (reference value: 2.95%). It counts as functional.
The subject of data set [22] is MCF7. Description: Induction of apoptosis in human MCF7 cells assessed as necrotic cells at 25 uM after 48 hrs by Annexin V-FITC/PI staining based flow cytometry (reference value: 0.82%). The data set is classed as functional.
Data set [23] relates to MCF7. Description: Induction of mitochondrial membrane potential loss in human MCF7 cells at IC50 measured after 24 hrs by Rh123 dye-based flow cytometric analysis. It counts as functional, cell-based. In outline:
(§2)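 Mitochondrial membrane potential was assessed by Rh123 incorporation with flow cytometry and compared with untreated cells.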

In data set [24] the test system is MCF7. Description: Induction of mitochondrial membrane potential loss in human MCF7 cells at IC50 measured after 48 hrs by Rh123 dye-based flow cytometric analysis. The data set is classed as functional. In outline: as §2
Data set [25] relates to MCF7. Description: Induction of apoptosis in human MCF7 cells assessed as increase in Bax protein expression level at IC50 measured after 24 to 48 hrs by flow cytometric analysis. The data set is classed as functional, cell-based.
In data set [26] the test system is MCF7. Description: Effect on Bcl-2 protein expression level in human MCF7 cells at IC50 measured after 24 hrs by flow cytometric analysis. It counts as functional, cell-based. In outline: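 Bax and Bcl-2 expression in MCF-7 cells quantified by FACS after 24 and 48 h at a single equipotent (IC₅₀) concentration; Bax/Bcl-2 ratio expressed as fold of untreated control.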

The test system of data set [27] is MCF7. Description: Induction of apoptosis in human MCF7 cells assessed as decrease in Bcl-2 protein expression level at IC50 measured after 48 hrs by flow cytometric analysis. The data set is classed as functional, cell-based.
Data set [28] relates to MCF7. Description: Induction of apoptosis in human MCF7 cells assessed as increase in p53 protein expression level at IC50 measured after 24 to 48 hrs by flow cytometric analysis. It counts as functional, cell-based.
Data set [29] concerns MCF7. Description: Induction of apoptosis in human MCF7 cells assessed as decrease in p73 protein expression level at IC50 measured after 24 to 48 hrs by flow cytometric analysis. It counts as functional, cell-based.
The test system of data set [30] is MCF7. Description: Decrease in ROS production in human MCF7 cells at IC50 measured after 24 to 48 hrs by DCFH-DA probe based flow cytometric analysis. It counts as functional, cell-based.
In data set [31] the test system is Mus musculus. Description: Acute toxicity in athymic nude mouse at 50 to 200 mg/kg ip administered as single dose measured after 14 days. The data set is classed as organism-based. To be noted: in vivo, 336 h. In outline: as §1

Structures are written as SMILES. Active and inactive are the calls of the source. The rule behind the calls is not given here.

In the data set on MCF7 [1], `CCCOC(=O)Nc1nc2ccc(OCC)cc2s1` showed an Activity of 15%.

Consider `CCCCSc1ccc2nc(NC(=O)OCCC)sc2c1`, for which the result with NTERA-2-cl-D1 [2] was inactive. Besides, the results for the Activity in the data set on NTERA-2-cl-D1 [3], with NTERA-2-cl-D1 [5] and in the data set with Mus musculus [6] were 91%, 95% and “Non-Toxic”, respectively. For the same molecule, the outcome in the data set with NTERA-2-cl-D1 [4] was Active.

`CCCOC(=O)Nc1nc2ccc(SCCC)cc2s1`: the Activity came out at 24.58% in the data set with MCF7 [7]; 15.62% in the data set with MCF7 [8]; 19.3% in the data set on MCF7 [9]; 40.66% in the data set with MCF7 [10]; 50.4% in the data set on MCF7 [11]; 18.82% in the data set with MCF7 [12]. The Activity with MCF7 [13] is 15.9%; in the data set on MCF7 [14], 15.25%; in the data set on MCF7 [15], “Tde”; with MCF7 [16] it was 50.8%; in the data set on MCF7 [17] it was 21%; in the data set with MCF7 [18], 4.33%. Further, the Activity in the data set with MCF7 [19] is 3.53%; with MCF7 [20] it was 61.06%; with MCF7 [21], 7.53%; in the data set with MCF7 [22] it was 2.61%; in the data set on MCF7 [24] it was over 80%; in the data set on NTERA-2-cl-D1 [3], 69%. Further, the Activity with NTERA-2-cl-D1 [5] was 70%; in the data set with Mus musculus [31], “Non-Toxic”. Moreover, the outcome in the data set with MCF7 [23], in the data set with MCF7 [25], in the data set on MCF7 [27], in the data set on MCF7 [28], with MCF7 [30] and in the data set with NTERA-2-cl-D1 [4] was Active. Besides, the result in the data set on MCF7 [26], in the data set on MCF7 [29] and in the data set on NTERA-2-cl-D1 [2] was inactive.
